Laboratory results published in ChEMBL document CHEMBL1155242, “Radiolabeled 5-iodo-3'-O-(17beta-succinyl-5alpha-androstan-3-one)-2'-deoxyuridine and its 5'-monophosphate for imaging and therapy of androgen receptor-positive cancers: synthesis and biological evaluation” (J Med Chem, 2009).

Legend:
[1] = Ratio of drug level in tumor to spleen in athymic NCr mouse xenografted with human OVCAR-3 cells at 180 uCi, ip administered 9 days after tumor implantation as six fractionated doses every 4 days measured after 72 hrs by gamma counting; format: ADME, organism-based; conditions: in vivo
[2] = Chemical stability in RPMI-1640 serum-free medium assessed as intact compound remaining at 12.2 uCi up to 6 hrs by HPLC analysis; format: physicochemical; conditions: read-out: Stability
[3] = Biodistribution in nonadherent tumors in stomach of athymic NCr mouse xenografted with human OVCAR-3 cells at 45 uCi, ip after 72 hrs by gamma counting; format: ADME, organism-based; conditions: in vivo
Outline: (§1)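 Athymic NCr-nu/nu mice with ip OVCAR-3; 45 μCi given ip without prior SSKI. Whole-body planar imaging at 72 h with region-of-interest analysis as percent of whole-body activity; peritoneal lavage cells and ascites counted.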

[4] = Ratio of drug level in tumor to kidney in athymic NCr mouse xenografted with human OVCAR-3 cells at 180 uCi, ip administered 9 days after tumor implantation as six fractionated doses every 4 days measured after 72 hrs by gamma counting; format: ADME, organism-based; conditions: in vivo
[5] = Ratio of drug level in tumor to kidney in athymic NCr mouse xenografted with human OVCAR-3 cells at 180 uCi, ip administered 9 days after tumor implantation as six fractionated doses every 4 days measured after 48 hrs by gamma counting; format: ADME, organism-based; conditions: in vivo
[6] = molecular target: T1, Sex hormone-binding globulin (Oryctolagus cuniculus, UniProt P15196); experiment: Binding affinity to rabbit sex hormone binding globulin at 10 to 20 uCi/mL after 60 mins by reversed phase HPLC analysis; format: ADME; conditions: 1 h
T1 sequence (P15196 whole entry): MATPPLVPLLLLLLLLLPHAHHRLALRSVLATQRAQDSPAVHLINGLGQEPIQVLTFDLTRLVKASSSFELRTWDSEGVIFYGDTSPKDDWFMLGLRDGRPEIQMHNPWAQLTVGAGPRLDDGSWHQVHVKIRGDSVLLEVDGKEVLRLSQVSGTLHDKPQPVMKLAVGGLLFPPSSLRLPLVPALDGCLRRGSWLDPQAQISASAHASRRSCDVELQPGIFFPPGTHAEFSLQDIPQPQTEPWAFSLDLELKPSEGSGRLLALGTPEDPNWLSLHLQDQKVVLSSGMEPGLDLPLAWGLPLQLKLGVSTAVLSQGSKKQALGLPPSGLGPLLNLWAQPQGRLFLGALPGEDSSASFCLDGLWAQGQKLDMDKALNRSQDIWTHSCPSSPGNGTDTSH

[7] = Clearance in peritoneal cavity of athymic NCr mouse xenografted with human OVCAR-3 cells assessed as half life at 1.12 uCi, ip by gamma counting; format: ADME, organism-based; conditions: in vivo
Outline: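 Peritoneal clearance measured in athymic NCr-nu/nu mice bearing intraperitoneal NIH:OVCAR-3 xenografts after an ip dose of the 125I compound. The peritoneal cavity was lavaged, and 125I was counted in the lavage and in the recovered tumor cells. Half-lives were estimated from the clearance curves.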

[8] = Biodistribution in […] in athymic NCr mouse xenografted with human OVCAR-3 cells at 45 uCi, ip after 72 hrs by gamma counting; format: ADME, organism-based; conditions: in vivo; outline: as §1
[9] = molecular target: T2, Sex hormone-binding globulin (Homo sapiens, UniProt P04278); experiment: Binding affinity to human sex hormone binding globulin after 30 mins by size-exclusion HPLC analysis; format: ADME
T2 sequence (P04278 whole entry): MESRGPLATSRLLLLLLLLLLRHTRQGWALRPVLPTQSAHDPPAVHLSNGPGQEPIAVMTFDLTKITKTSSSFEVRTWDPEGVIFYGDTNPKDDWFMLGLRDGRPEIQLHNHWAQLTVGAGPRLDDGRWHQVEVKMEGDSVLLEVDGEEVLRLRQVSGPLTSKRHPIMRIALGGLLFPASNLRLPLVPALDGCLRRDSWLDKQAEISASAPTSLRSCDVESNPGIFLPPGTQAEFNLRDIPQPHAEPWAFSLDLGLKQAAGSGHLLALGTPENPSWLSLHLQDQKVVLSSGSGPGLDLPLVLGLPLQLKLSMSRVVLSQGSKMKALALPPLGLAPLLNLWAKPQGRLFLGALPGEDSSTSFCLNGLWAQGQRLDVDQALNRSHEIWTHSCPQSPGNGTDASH
Outline: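 Purified human SHBG diluted in PBS pH 7.1 to a range of concentrations; radioligand in CH3CN (10 μL, ~5.4 μCi average) added, vortexed, 30 min at ambient temperature. Aliquots analysed by size-exclusion HPLC for SHBG-bound peak.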

OVCAR-3 [10] = experiment: Cellular uptake in human OVCAR-3 cells expressing androgen receptor after 24 hrs; format: ADME, cell-based; conditions: ovcar-3, 24 h
Outline: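 NIH:OVCAR-3 cells in complete RPMI-1640 exposed to the radioligand for 24 h (concentration series) or at 1.75 μCi/mL for set times; medium then replaced and cells cultured further 24–48 h; whole-cell and DNA uptake in cpm/cell.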

OVCAR-3 [11] = experiment: Antitumor activity against human OVCAR-3 cells xenografted in athymic NCr mouse assessed as tumor burden in peritoneum at 0.25 mCi, ip administered 31 days after tumor implantation as single bolus dose measured 55 days after implantation by gamma counting in presence of SHBG (Rvb= 4.1 +/- 0.6 g); format: functional
Liver = experiment: Biodistribution in liver of athymic NCr mouse xenografted with human OVCAR-3 cells assessed per gram of tissue at an average 39.5 uCi/dose, ip administered 9 days after tumor implantation as six fractionated doses every 4 days measured after 2 weeks of last dose by gamma counting; format: ADME, organism-based; conditions: in vivo, 336 h
Outline: (§2)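 OVCAR-3-bearing and healthy athymic mice given fractionated ip doses on the six-dose every-4-days schedule; tissues, tumor and lavaged cells γ-counted at necropsy, %ID/g; DNA-bound 125I in cells measured as cpm/cell.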

[12] = molecular target: T1, Sex hormone-binding globulin; experiment: Binding affinity to rabbit sex hormone binding globulin at 20 uCi after 60 mins by reversed phase HPLC analysis; format: ADME; conditions: 1 h
LNCaP [13] = experiment: Cytotoxicity against human LNCAP cells expressing androgen receptor assessed as drug level required to reduce viable cell count to 37% after 48 hrs; format: functional
Outline: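 LNCaP human prostate cancer cells were grown for 48 h with the 125I-labelled compound in the medium, and cell survival was then determined. D37 was expressed as the extracellular concentration in μCi/mL.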

Blood = experiment: Biodistribution in blood of athymic NCr mouse xenografted with human OVCAR-3 cells assessed per gram of tissue at 0.25 mCi, ip administered 31 days after tumor implantation as single bolus dose measured 55 days after implantation by gamma counting in presence of SHBG; format: ADME, organism-based; conditions: in vivo
Outline: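 Mice given one ip bolus of 0.25 mCi co-injected with SHBG; blood, tumor cells, solid tumors and normal tissues taken at necropsy and counted; %ID/g decay-corrected.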

LNCaP [14] = experiment: Cellular uptake in nonproliferating human LNCAP cells expressing androgen receptor after 48 hrs by gamma counting in presence of 1 uM DHT relative to uptake in absence of DHT; format: ADME, cell-based
Lung = experiment: Biodistribution in lung of athymic NCr mouse xenografted with human OVCAR-3 cells assessed per gram of tissue at an average 39.5 uCi/dose, ip administered 9 days after tumor implantation as six fractionated doses every 4 days measured after 2 weeks of last dose by gamma counting; format: ADME, organism-based; conditions: in vivo, 336 h; outline: as §2
Heart = experiment: Biodistribution in heart of athymic NCr mouse xenografted with human OVCAR-3 cells assessed per gram of tissue at an average 39.5 uCi/dose, ip administered 9 days after tumor implantation as six fractionated doses every 4 days measured after 2 weeks of last dose by gamma counting; format: ADME, organism-based; conditions: in vivo, 336 h; outline: as §2

| Structure (SMILES) | Ratio [1] | remaining at 6 h, 12.2 uCi [2] [%] | Drug uptake [3] [%] | Ratio [4] | Ratio [5] | Activity [6] | t1/2 [7] [h] | Drug uptake [8] [%] | Kd [9] [nM] | Bmax ([9]; human, 0.5 h) [nM] | Drug uptake (OVCAR-3 [10]) | Activity (OVCAR-3 [11]) [g] | Drug uptake (Liver) [%ID] | Activity [12] | Activity (LNCaP [13]) [uCi/ml] | Drug uptake (Blood) [%ID] | Drug uptake (LNCaP [14]) [%] | Drug uptake (Lung) [%ID] | Drug uptake (Heart) [%ID] |
| --- | --- | --- | --- | --- | --- | --- | --- | --- | --- | --- | --- | --- | --- | --- | --- | --- | --- | --- | --- |
| C[C@]12CCC(=O)C[C@@H]1CC[C@@H]1[C@@H]2CC[C@]2(C)[C@@H](OC(=O)CCC(=O)O[C@H]3C[C@H](n4cc([125I])c(=O)[nH]c4=O)O[C@@H]3CO)CC[C@@H]12 | 11.9 | 90 | 3.4 | 31.9 | 61.8 | Active | 68 | 3.4 | – | – | – | – | – | – | – | – | – | – | – |
| C[C@]12CCC(=O)C[C@@H]1CC[C@@H]1[C@@H]2CC[C@]2(C)[C@@H](OC(=O)CCC(=O)O[C@H]3C[C@H](n4cc([125I])c(=O)[nH]c4=O)O[C@@H]3COP(=O)(O)O)CC[C@@H]12 | – | – | – | – | – | – | – | – | 17.2 | 4.5 | Dose-dependent effect | 3.1 | 0.017 | Active | 1.7 | 0.057 | 30 | 0.008 | 0.003 |
